Rows were chosen to be rich in hits. Some 4% of all compounds tested hit in one or more screens of this group.
CHO parental Ca: ATP-evoked calcium signal inhibitors, parental CHO, primary screen, counter-screen for OX1R antagonist project, cell-based, fluorescence, Fluo-8 calcium dye. inhibition, % at 5.6 µM. actives 0.63% (n = 330,000). AID 463079, 2010. parental CHO-K1, ATP-induced calcium, Fluo-8 fluorescence;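 active = inhibition above that plate's mean sample inhibition plus 3 SD, cut at about 26% in these data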
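test system = CHO parental line | reagent = ATP stimulus | measured by = intracellular calcium via Fluo-8 no-wash fluorescent dye | control set = ATP and no-ATP DMSO wells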
OX1R antag-1: OX1R (HCRTR1) antagonists, primary screen, fluorescence, CHO/OX1R cells, Fluo-8 calcium, orexin A. Fluo-8 calcium fluorescence. inhibition, % at 5 µM. actives 0.43% (n = 330,000). AID 434989, 2010;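 active = inhibition above its plate's threshold, mean inhibition of all tested compounds on the plate plus 3 SD, cut at about 37% in these data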
OX1R antag-2: antagonists of human orexin 1 receptor (OX1R). Orexin/Hypocretin receptor type 1 (Homo sapiens), O43613. OX1R-expressing cells, FRET antagonist read-out. inhibition, % at 6.6 µM. actives 1.8% (n = 330,000); in the data active = inhibition mostly above about 38%, no sharp cut-off; inactive = mostly below about 40%
NTR1 agonist: agonists of human NTR1, primary screen, imaging, U2OS cells, beta-arrestin-GFP, high content; NTR1-U2OS beta-arrestin-GFP spot imaging, agonist mode; Neurotensin receptor type 1 (Homo sapiens), P30989; actives 0.17% (n = 330,000); AID 493036, 2011; activation, % at 20 µM;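 active = activation at or above 40% of the spot to cytoplasm intensity ratio, with at least 20 cells analyzed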
TAAR1 ag: human TAAR1 agonists, primary screen, Fluo-8 calcium fluorescence, CHO RD-HGA16 cells; Trace amine-associated receptor 1 (Homo sapiens), Q96RJ0; vehicle wells 0%, saturating PEA agonist 100%; activation, % at 3 µM; actives 0.99% (n = 360,000);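 active = activation above the mean activation of all test compounds in the run plus 3 SD, cut at about 38% in these data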
Target sequence (Q96RJ0 whole entry, looked up): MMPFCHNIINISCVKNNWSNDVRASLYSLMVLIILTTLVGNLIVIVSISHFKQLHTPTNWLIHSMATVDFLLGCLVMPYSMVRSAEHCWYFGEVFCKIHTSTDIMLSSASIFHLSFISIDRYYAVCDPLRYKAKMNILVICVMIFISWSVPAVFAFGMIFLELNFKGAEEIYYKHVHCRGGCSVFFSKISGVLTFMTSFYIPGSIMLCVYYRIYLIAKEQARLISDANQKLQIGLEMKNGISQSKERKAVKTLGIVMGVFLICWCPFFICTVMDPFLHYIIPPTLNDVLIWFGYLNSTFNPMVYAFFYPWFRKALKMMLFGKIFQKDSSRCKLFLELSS
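Test system: RD-HGA16 (CHO) cells co-expressing Gα16 and hTAAR1 | Doses: Single dose, 3 µM | Schedule: 17-24 h seeding, 75 min 37 °C dye, 30 min RT | Evaluation: % activation from peak over basal fluorescence ratio, DMSO-to-PEA scaled | Technique: Kinetic Fluo-8 calcium fluorescence | Benchmarks: Low control DMSO, high control PEA (EC100)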
TAAR1 antagonist: human TAAR1 antagonists, primary screen, Fluo-8 calcium fluorescence, CHO RD-HGA16 cells. antagonist. inhibition, % at 3 µM. actives 1.5% (n = 360,000);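 active = inhibition above a per-plate cutoff, the mean inhibition of test compounds on that plate plus 3 SD, cut at about 49% in these data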
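System: RD-HGA16 CHO cells with stable hTAAR1 and Gα16 | Probe or stimulus: EC80 β-phenethylamine stimulus | Dosing: 3 µM, single point | Times: Dye loading 75 min at 37 °C, then 30 min room temperature | Measured by: Fluo-8 calcium-sensitive fluorescence | Read-out basis: % inhibition of agonist calcium response | Replicates: n of 1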
Hits are given with their value; i = inactive; nt = not tested or not shown.

SMILES	CHO parental Ca	OX1R antag-1	OX1R antag-2	NTR1 agonist	TAAR1 ag	TAAR1 antagonist
Cn1c(CC(=O)Nc2ccc(Cl)c(Cl)c2)nnc1SCC(=O)N1CCN(c2ccccc2)CC1	i	i	i	i	i	i
Cc1nc2cc(-c3ccccc3)nn2c(C)c1CCC(=O)NC(C)c1ccc2c(c1)OCCO2 (stereo not given)	i	i	52	i	i	i
COC(=O)[C@H](Cc1ccccc1)NC(=O)NC(C)CCc1ccccc1 (stereo not given in full)	i	i	i	i	45	i
CCCCCNC(=O)C(c1cc2ccccc2o1)n1c(=O)c(-c2ccccc2)nc2ccccc21 (stereo not given)	nt	nt	nt	nt	i	i
CSc1ccc(C2c3[nH]c4ccccc4c3CCN2C(=O)c2ccnn2C)cc1 (stereo not given)	i	i	i	i	i	49
Cc1cc(/C=N\NC(=O)COc2cccc3cccnc23)c(C)n1-c1ccc(Br)cc1	i	i	i	i	i	i
CC(=O)c1ccc(OCC(=O)c2cc(C)n(-c3ccc4c(c3)OCO4)c2C)cc1	52.6	i	i	i	i	i
CCOc1ccc([C@@H]2CC=C(C(=O)O)[C@H](c3cccc(Cl)c3)N2S(=O)(=O)c2ccc(C)cc2)cc1	i	i	55	i	i	i
COc1ccc(NC(=O)c2nc[nH]c2C(=O)NCCCCCNC(=O)OC(C)(C)C)cc1	i	i	i	i	nt	nt
COCCNc1nc(NCCOc2ccccc2)c2sc(-c3ccccc3)cc2n1	nt	nt	nt	nt	i	i
Cc1cc(C)c2c(N)c(C(=O)Nc3ncc(C)s3)sc2n1	i	i	51	i	i	i
CC(CCc1ccccn1)(CCc1ccccn1)C(=O)c1ccccc1	nt	nt	nt	nt	i	53
CC(OC(=O)C1CC(=O)N(Cc2ccco2)C1)C(=O)Nc1ccccc1[N+](=O)[O-] (stereo not given)	i	i	i	i	i	i
O=C1NC(=S)S/C1=C\c1coc2ccccc2c1=O	i	i	64.4	i	i	i
CCS(=O)(=O)Nc1cccc(-c2ccc3nnc(-c4cccnc4)n3n2)c1	i	i	35	i	i	i
CCOC(=O)Cc1cnc(NC(=O)Cn2nnc(-c3ccc(OCC)cc3)n2)s1	i	i	i	i	i	i
COc1ccccc1N1CCN(C(=O)c2cccc(S(=O)(=O)Nc3ccccc3F)c2)CC1	i	i	i	i	i	54
O=C(/C=C/c1cccc([N+](=O)[O-])c1)c1ccc([N+](=O)[O-])o1	i	i	i	nt	50	68
Cc1ccccc1-n1c(=O)cc(N2CC(C)OC(C)C2)[nH]c1=O (stereo not given)	i	i	i	i	i	i
Cc1cc(C)cc(N(CCC#N)C(=O)CSc2nc3ccccc3c(=O)[nH]2)c1	i	i	i	i	i	i
CCCc1nc2sc3ccccc3c(=O)c2c(=O)n1Cc1ccco1	nt	nt	nt	nt	68	i
C[C@@H]1C=CCCO[C@]12C(=O)N(Cc1ccccc1C(F)(F)F)c1ccccc12	nt	nt	nt	nt	i	i
O=C(Cc1ccc(NC(=O)C2CCN(C(=O)C3CCCC3)CC2)cc1)Nc1cccc(C(=O)N2CCCC2)c1	nt	nt	nt	nt	i	i
CCOCCCNC(=O)C(c1ccc(OC)cc1)N(Cc1cccs1)C(=O)c1ccccn1 (stereo not given)	i	i	i	i	i	50.3
Cn1c(O)c(N=NC(=O)CNC(=O)c2cccnc2)c2ccccc21	i	i	43	i	i	i
SMILES	CHO parental Ca	OX1R antag-1	OX1R antag-2	NTR1 agonist	TAAR1 ag	TAAR1 antagonist
Nc1c(C(=O)NCc2ccc3c(c2)OCO3)nnn1CC(=O)Nc1ccc(Br)cc1	i	i	i	i	i	i
Nc1[nH]c(C(=O)c2ccc(Br)cc2)c(-c2c(F)cccc2F)c1C(=O)NCCc1c[nH]c2ccccc12	nt	nt	nt	nt	i	i
Cc1cc(/C=C2\SC(=S)N(Cc3ccco3)C2=O)c(C)n1-c1ccccc1	i	i	i	i	i	i
CCCc1cc(-c2nc(N)ncc2-c2ccc3c(c2)OCCCO3)c(O)cc1OC	i	i	i	49	i	i
NC(CCc1ccccc1)c1csc(Nc2ccc(C(=O)c3ccccc3)cc2)n1 (stereo not given)	nt	nt	nt	nt	41	i
COCCNc1nc(NCc2ccccc2F)c2sccc2n1	nt	nt	nt	nt	i	i
Cn1c(=O)c2c(nc(NCCc3ccccc3)n2Cc2ccc(F)cc2)n(C)c1=O	i	i	i	i	i	i
O=C(Oc1ccc2ccccc2c1Br)N1CCCCCC1	33	i	i	i	i	i
COc1ccccc1/C=C/C(=O)Nc1cccc(C(C)=O)c1	i	i	60.2	i	i	i
CC(NC(=O)CSc1nnc(CC(=O)Nc2ccc(Cl)c(Cl)c2)n1C)c1ccccc1 (stereo not given)	i	i	i	i	42	i
CC(C)C[C@H]1C(=O)N2CCC[C@H]2[C@]2(O)O[C@](NC(=O)C3C=C4c5cccc6[nH]c(Br)c(c56)C[C@H]4N(C)C3)(C(C)C)C(=O)N12 (stereo not given in full)	i	i	58	i	i	i
O=[N+]([O-])C(/C=C(\Cl)[N+](=O)[O-])=C(N1CCCCC1)N1CCCCC1	i	i	64	i	i	i
CCOc1ccc(N(C)S(=O)(=O)c2cc(-c3cc(C)no3)ccc2CC)cc1	64	43	i	i	i	58
O=C(Nc1cccc([N+](=O)[O-])c1)c1cc2ccccc2cc1O	36	i	51	i	i	i
c1ccc(CCN2CCN(c3ncnc4c3cnn4-c3ccccc3)CC2)cc1	i	i	i	i	41	i
O=C1OC(Nc2nc(-c3ccc(F)cc3)cs2)c2ccccc21 (stereo not given)	nt	nt	nt	i	i	i
CCN(CC(=O)Nc1c(F)cccc1F)C(=O)Cc1csc(-c2ccccc2)n1	i	i	63	i	i	i
Cn1c(CC(=O)Nc2ccc(Cl)c(Cl)c2)n[nH]c1=S	i	i	i	i	i	i
C/C(=N\Nc1ccc([N+](=O)[O-])cc1)c1cccc(N)c1	i	i	i	i	i	i
CC(C)NC(=O)CCCN1C(=O)c2ccccc2Sc2ncccc21	i	i	i	i	i	i
COc1ccc(-n2c(Cc3ccccc3)nnc2SCC(=O)N2CCCc3ccccc32)cc1	i	i	i	i	i	i
COC(=O)[C@]12C[C@H](CC(=O)N3CCN(C(=O)c4ccco4)CC3)C(=O)N(Cc3ccc4c(c3)OCO4)C1=C[C@H](COCc1ccccc1)O[C@@H]2C	nt	nt	nt	nt	i	i

Compound activity (PubChem)
